Assay results published in ChEMBL document CHEMBL4184128, “Design, synthesis and biological evaluation of (E)-3,4-dihydroxystyryl 4-acylaminophenethyl sulfone, sulfoxide derivatives as dual inhibitors of HIV-1 CCR5 and integrase” (Bioorg Med Chem, 2017).

Columns and labels:
[1] = Cytotoxicity against human TZM-bl cells assessed as reduction in cell viability after 2 days by CCK-8 assay; format: cell-based
Summary of the method: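 TZM-bl cells seeded at 1×10^5 cells/mL and exposed to compound at 1000, 200, 40, 8 and 1.6µM, dissolved in DMSO cell freezing medium. Cells kept at 37°C, 5% CO2, in triplicate wells, with a medium-only control. After 2 days, CCK-8 was added for 3–4 h and A450 was read. Survival % = A450 treated/control ×100. CC50 is the concentration giving 50% cytotoxicity.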

[2] = biological target: C-C chemokine receptor type 5 (Homo sapiens) (UniProt P51681); assay: Inhibition of CCR5 in human TZM-bl cells infected with HIV1 Bal R5 assessed as antiviral activity by measuring reduction in viral infection at 50 uM pre-incubated with cells followed by viral infection measured after 3 days by luciferase reporter gene assay; format: functional, cell-based
C-C chemokine receptor type 5 (Homo sapiens), sequence (P51681 whole entry, looked up): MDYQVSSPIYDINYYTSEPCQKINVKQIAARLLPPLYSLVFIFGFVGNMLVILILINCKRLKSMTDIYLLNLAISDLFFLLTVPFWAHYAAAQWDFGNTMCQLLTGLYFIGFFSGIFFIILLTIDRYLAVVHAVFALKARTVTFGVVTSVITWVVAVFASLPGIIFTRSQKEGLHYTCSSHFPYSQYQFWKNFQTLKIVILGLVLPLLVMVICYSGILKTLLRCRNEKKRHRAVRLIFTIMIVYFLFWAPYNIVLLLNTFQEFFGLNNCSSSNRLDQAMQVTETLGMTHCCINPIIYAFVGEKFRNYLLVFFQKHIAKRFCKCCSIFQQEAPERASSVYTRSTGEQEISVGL
Summary of the method: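 TZM-bl cells were plated, and medium was replaced after 12 h with compound at 50μM in duplicate wells. HIV-1 Bal (R5) at 200TCID50 was added with DEAE at 10μg/mL final. Plates were incubated 3 days at 37°C, 5% CO2. Luciferase substrate in lysis buffer reacted 2 min at room temperature, protected from light. Inhibition % was taken as the decrease in signal relative to virus control, as the mean of two wells.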

[3] = biological target: Human immunodeficiency virus type 1 integrase (Human immunodeficiency virus 1, UniProt Q7ZJM1); assay: Binding affinity to HIV1 integrase by surface plasma resonance method
Human immunodeficiency virus type 1 integrase, sequence (Q7ZJM1 whole entry): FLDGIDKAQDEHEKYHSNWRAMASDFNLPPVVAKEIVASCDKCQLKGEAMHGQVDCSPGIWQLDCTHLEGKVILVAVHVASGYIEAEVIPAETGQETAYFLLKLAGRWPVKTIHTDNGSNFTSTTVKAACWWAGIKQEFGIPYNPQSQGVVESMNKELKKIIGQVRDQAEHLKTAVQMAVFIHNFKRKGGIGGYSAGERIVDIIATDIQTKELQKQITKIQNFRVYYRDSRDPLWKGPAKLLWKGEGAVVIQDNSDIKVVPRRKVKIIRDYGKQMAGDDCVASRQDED
Summary of the method: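 IN protein amine-coupled to a CM5 sensor chip (~10000RU) on a Biacore T200. Runs at 25°C in PBST running buffer, flow 30μL/min. Compounds were injected at graded concentrations (200μM, 100μM, 50μM, 25μM, 12.5μM, etc.). Sensorgrams were solvent-corrected and reference flow cell subtracted. KD came from a 1:1 kinetic binding fit.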

| Structure (SMILES) | inhibition [2] | Kd [3] | CC50 at 48 h [1] |
| --- | --- | --- | --- |
| O=C(Nc1ccc(CCS(=O)(=O)/C=C/c2ccc(O)c(O)c2)cc1)C12CC3CC(CC(C3)C1)C2 | 21.6% |  | 786 µM |
| O=C(Cc1cccs1)Nc1ccc(CCS(=O)(=O)/C=C/c2ccc(O)c(O)c2)cc1 | < 20% |  | 569 µM |
| O=C(Nc1ccc(CC[S+]([O-])/C=C/c2ccc(O)c(O)c2)cc1)c1ccccc1 (centres undefined) | 68.4% | 142 µM | 157 µM |
| O=C(Nc1ccc(CCS(=O)(=O)/C=C/c2ccc(O)c(O)c2)cc1)c1ccc(F)cc1 | < 20% |  | > 1000 µM |
| O=C(Nc1ccc(CCS(=O)(=O)/C=C/c2ccc(O)c(O)c2)cc1)c1cc(F)cc(F)c1 | 33% |  | 414 µM |
| Cc1nnc(C(C)C)n1[C@@H]1C[C@H]2CC[C@@H](C1)N2CC[C@H](NC(=O)C1CCC(F)(F)CC1)c1ccccc1 [MARAVIROC] |  |  | > 1000 µM |
| COc1ccc(C(=O)Nc2ccc(CCS(=O)(=O)/C=C/c3ccc(O)c(O)c3)cc2)cc1 | < 20% |  | > 1000 µM |
| O=C(Nc1ccc(CC[S+]([O-])/C=C/c2ccc(O)c(O)c2)cc1)c1cc(F)cc(F)c1 (centres undefined) | 41.8% |  |  |
| O=C(Nc1ccc(CC[S+]([O-])/C=C/c2ccc(O)c(O)c2)cc1)C1CCCCC1 (centres undefined) | 52.7% |  |  |
| O=C(Nc1ccc(CCS(=O)(=O)/C=C/c2ccc(O)c(O)c2)cc1)c1ccccc1 | < 20% | 160 µM | 238 µM |
| CC(=O)Oc1ccc(/C=C/S(=O)(=O)CCc2ccc(NC(=O)C34CC5CC(CC(C5)C3)C4)cc2)cc1OC(C)=O | 23.7% |  | 182 µM |
| Cc1ccc(C(=O)Nc2ccc(CCS(=O)(=O)/C=C/c3ccc(O)c(O)c3)cc2)cc1 | < 20% |  | 168 µM |
| COc1ccc(C(=O)Nc2ccc(CC[S+]([O-])/C=C/c3ccc(O)c(O)c3)cc2)cc1 (centres undefined) | 34.1% |  |  |
| O=C(Nc1ccc(CC[S+]([O-])/C=C/c2ccc(O)c(O)c2)cc1)c1ccc(F)cc1 (centres undefined) | 64.6% |  | 127 µM |
| O=C(Nc1ccc(CCS(=O)(=O)/C=C/c2ccc(O)c(O)c2)cc1)C1CCCCC1 | 45.9% | 115 µM | 638 µM |
| O=C(Nc1ccc(CC[S+]([O-])/C=C/c2ccc(O)c(O)c2)cc1)C12CC3CC(CC(C3)C1)C2 (centres undefined) | 64.7% |  |  |

The next lines start with results.

| inhibition [2] | Kd [3] | Structure (SMILES) | CC50 at 48 h [1] |
| --- | --- | --- | --- |
| 26.2% |  | CC(=O)Oc1ccc(/C=C/S(=O)(=O)CCc2ccc(NC(=O)c3ccc(F)cc3)cc2)cc1OC(C)=O | 162 µM |
| 23% |  | CC(=O)Oc1ccc(/C=C/S(=O)(=O)CCc2ccc(NC(=O)Cc3cccs3)cc2)cc1OC(C)=O | 161 µM |
| < 20% | 207 µM | CC(=O)Oc1ccc(/C=C/S(=O)(=O)CCc2ccc(NC(=O)c3ccccc3)cc2)cc1OC(C)=O | 108 µM |
| 52.2% |  | CC(=O)Oc1ccc(/C=C/S(=O)(=O)CCc2ccc(NC(=O)c3ccc([N+](=O)[O-])cc3)cc2)cc1OC(C)=O | 160 µM |
| < 20% |  | CC(=O)Oc1ccc(/C=C/S(=O)(=O)CCc2ccc(NC(=O)c3cc(F)cc(F)c3)cc2)cc1OC(C)=O | 225 µM |
| < 20% |  | COc1ccc(C(=O)Nc2ccc(CCS(=O)(=O)/C=C/c3ccc(OC(C)=O)c(OC(C)=O)c3)cc2)cc1 | 858 µM |
| < 20% |  | CC(=O)Oc1ccc(/C=C/S(=O)(=O)CCc2ccc(NC(=O)C3CCCCC3)cc2)cc1OC(C)=O | 169 µM |
| < 20% |  | CC(=O)Oc1ccc(/C=C/S(=O)(=O)CCc2ccc(NC(=O)c3ccc(C)cc3)cc2)cc1OC(C)=O | 177 µM |
| 23.4% |  | O=C(Nc1ccc(CCS(=O)(=O)/C=C/c2ccc(O)c(O)c2)cc1)c1ccc([N+](=O)[O-])cc1 | 483 µM |
